Sampled rows, rich in hits. Any-hit rate of the full collection: about 3.7%.
KCNQ1 block – inhibitors of human KCNQ1 channel, primary screen, cell-based, thallium flux, high-throughput; actives 1.3% (n = 310,000); CHO-K1 KCNQ1, FluxOR thallium flux fluorescence; stronger effect = higher value; Potassium voltage-gated channel subfamily KQT member 1 (Homo sapiens), P51787; B-score at 10 µM;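 active = compounds whose thallium flux B-score, printed positive for inhibition, exceeds three library SD while starting fluorescence stays within three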;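 also: channel opened by potassium depolarization with thallium stimulus after 20 min compound exposure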
hERG rescue – hERG rescue from dofetilide block, primary screen, cell-based, CHO-hERG, FluxOR thallium flux, dofetilide IC70; dofetilide IC70 present; activation (rescue from dofetilide block), less the hit threshold, % at 10 µM; actives 0.51% (n = 310,000); AID 1511, 2009;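 active = activation above the mean of controls blocked by dofetilide plus 5 SD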;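 also: thallium influx through hERG after potassium depolarization seen as dye fluorescence rise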
Kir21 block – inhibitors of mouse Kir2.1 inward-rectifier potassium channel; HEK293-Kir2.1, FluxOR thallium flux fluorescence; stronger effect = lower value; B-score at 10 µM; actives 0.85% (n = 310,000); AID 1672, 2009;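 active = fluorescence ratio B-score at or below minus 3 SD of library scores, with starting-brightness B-score within 2 SD, cut at about -4.2 in these data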;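 also: channel flux triggered by added potassium and thallium sulfate stimulus; B-score of peak minus minimum fluorescence over baseline after thallium stimulus; more negative B-score means stronger Kir2.1 block with less thallium influx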
KCNK3 block – human KCNK3 channel inhibitors, primary screen, CHO cells, FluxOR thallium flux, B-score | Potassium channel subfamily K member 3 (Homo sapiens), O14649 | FluxOR fluorescence; stronger effect = lower value | B-score at 10 µM | actives 0.84% (n = 340,000);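 active = B-score under library mean minus 4 SD, starting fluorescence ratio at most library mean plus 5 SD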;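 also: more negative B-score means stronger inhibition of thallium flux through KCNK3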
KCNQ1 act – potentiators or activators of KCNQ1 channel, primary screen, cell-based, thallium flux, high-throughput; Potassium voltage-gated channel subfamily KQT member 1 (Homo sapiens), P51787; CHO-K1 KCNQ1, thallium flux FluxOR fluorescence; stronger effect = higher value; B-score at 10 µM; actives 0.35% (n = 310,000); AID 2648, 2010;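 active = fluorescence ratio B-score, a plate-corrected score, at least three library SD, with initial intensity B-score within 5 SD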
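Material: CHO-K1 cells stably expressing KCNQ1. Medium: assay buffer for compound exposure, DMSO matched across wells. Reagent: K+/Tl+ depolarizing stimulus. Compound dosing: single-concentration screen. Times: 37 °C overnight plating, 90-min dark dye load, 20-min compound pretreatment. Technique: FluxOR Tl+ flux fluorescence.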
KCNK9 block – KCNK9 potassium channel inhibitors, primary screen, HEK293 cells, thallium flux; Potassium channel subfamily K member 9 (Homo sapiens), Q9NPC2; FluxOR thallium flux fluorescence; stronger effect = lower value; AID 488922, 2010; actives 1.2% (n = 310,000); B-score at 10 µM;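 active = ratio B-score over 3 SD below the library mean, with starting fluorescence within 5 SD of its mean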;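 also: negative B-score means less thallium flux so channel inhibition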
KCNQ1 block val – KCNQ1 potassium channel inhibitors, confirmation, cell-based, Tl flux, duplicate | KCNQ1 cell line, FluxOR thallium flux fluorescence | actives 93% (n = 1,600) | shares compounds with KCNQ1 block | inhibition, % at 10 µM;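 active = primary screen active, with duplicate mean exceeding buffer control mean plus 3 SD of buffer wells, cut at about 28% in these data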
CHO Tl flux – thallium flux effects in parental CHO cells, counter-screen for KCNQ1 inhibitor project, cell-based, Tl flux; fluorescence ratio (Tl flux) at 10 µM; actives 21% (n = 1,600); shares compounds with KCNQ1 block; parental CHO-K1, FluxOR thallium flux fluorescence ratio; stronger effect = lower value; zero means no signal rise above baseline;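 active = mean of duplicate thallium-flux fluorescence ratios in parental host cells more than 5 SD below the buffer control mean, cut at about 0.38 in these data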;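 also: ratio is peak minus minimum fluorescence divided by baseline fluorescence; actives read low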
KCNQ1 APC inh – KCNQ1 channel inhibitors, confirmation, orthogonal assay, cell-based, automated electrophysiology. KCNQ1-CHO cells, automated patch clamp current. actives 20% (n = 490). calls only at 10 µM. shares compounds with KCNQ1 block. AID 624120, 2012;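 active = KCNQ1 current drop exceeding 3 SD of negative control wells, seen in both duplicate runs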;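 also: steady state current during a 2 s step from -80 to +40 mV; negative values mean current inhibition and positive values mean potentiation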
KCNQ2 spec – KCNQ2 channel inhibition, selectivity assay for KCNQ1 inhibitor project, cell-based; AID 651746, 2012; actives 71% (n = 1,600); KCNQ2 cells, FluxOR thallium flux fluorescence; inhibition, % at 10 µM; shares compounds with KCNQ1 block;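 active = mean percent inhibition of the KCNQ2 thallium signal more than 5 SD above the buffer-only control wells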;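 also: KCNQ2 expressed in CHO cells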
KCNQ1 KCNE1 spec – KCNQ1/KCNE1 channel inhibition, selectivity assay for KCNQ1 inhibitor project, CHO-K1 cells, thallium flux, FluxOR | shares compounds with KCNQ1 block | FluxOR thallium flux fluorescence | inhibition, % at 10 µM | actives 77% (n = 1,600) | AID 652147, 2013;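 active = mean percent inhibition of duplicate wells above the buffer-only control mean plus 3 SD of those controls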
Of the large screens only hits and unclear results are named; the others gave an inactive call (follow-up assays come after a bar, where shown).

O=C(NCCc1c[nH]c2ccccc12)c1ccc(Br)o1	none (no result: KCNQ1 block, hERG rescue, Kir21 block, KCNQ1 act, KCNK9 block)
Cc1cc(Nc2ccccc2)nn1C(=O)c1ccccc1	none
CN(C)S(=O)(=O)c1ccc(Cl)c(NC(=O)COC(=O)c2cc(-c3ccccc3)nc3ccccc23)c1	KCNQ1 block 6 | KCNQ1 block val 60.5 | CHO Tl flux inactive | KCNQ2 spec 74.3% | KCNQ1 KCNE1 spec 74.5%
CC1CCCCN1CC(O)COCCC12CC3CC(CC(C3)C1)C2 (stereo not drawn)	KCNQ1 block 8 | KCNQ1 block val 90.5 | CHO Tl flux inactive | KCNQ1 APC inh active | KCNQ2 spec 70.7% | KCNQ1 KCNE1 spec 64.5%
c1ccc2c(-c3nc(C4CCCCC4)no3)cc(-c3ccncc3)nc2c1	KCNQ1 block 7 | KCNQ1 block val 84.5 | CHO Tl flux inactive | KCNQ2 spec 93.0% | KCNQ1 KCNE1 spec 79.0%
Cc1ccc2nc(SCC(=O)Nc3cc(C(C)(C)C)nn3-c3ccccc3)[nH]c2c1	KCNQ1 block 8 | KCNQ1 block val 96 | CHO Tl flux inactive | KCNQ1 APC inh active | KCNQ2 spec 111% | KCNQ1 KCNE1 spec 141%
Cc1ccc(Cl)cc1N1CCN(C(=O)COc2ccc3c(c2)CCC3)CC1	KCNQ1 block 7 | KCNQ1 block val 118 | CHO Tl flux inactive | KCNQ1 APC inh inactive | KCNQ2 spec 121% | KCNQ1 KCNE1 spec 170%
COc1cccc(C(=O)C2CCCN(Cc3cccc(OCCO)c3)C2)c1 (stereo not drawn)	none
CSc1nsc(/C=C/Nc2ccc(C)cc2)c1C#N	KCNQ1 block 7 | KCNQ1 block val inactive | CHO Tl flux inactive | KCNQ2 spec inactive | KCNQ1 KCNE1 spec 57%
CSc1ccc(-c2sc(Nc3ccccc3)n[n+]2-c2ccc(F)cc2)cc1	none
CSc1ncccc1C(=O)OCC(=O)Nc1cccc(S(=O)(=O)N2CCOCC2)c1	none (no result: KCNQ1 block, hERG rescue, Kir21 block, KCNQ1 act, KCNK9 block)
O=C(O)C1CC=CCC1C(=O)Nc1ccc2c(c1)CCC2 (stereo not drawn)	KCNQ1 block 6 | KCNQ1 block val inactive | CHO Tl flux inactive | KCNQ2 spec inactive | KCNQ1 KCNE1 spec inactive
CC[n+]1c(/C=C2\Sc3ccccc3N2C)ccc2cccc(C)c21	KCNQ1 block 22 | KCNQ1 block val active | CHO Tl flux 0.05 | KCNQ2 spec inactive | KCNQ1 KCNE1 spec inactive
CN(C(=O)CSc1nnc(CN2CCCC2)n1Cc1ccccc1)c1ccccc1	none
OC1(c2cccc(C(F)(F)F)c2)CCN(c2ncnc3c2[nH]c2ccccc23)CC1	KCNQ1 block 7 | KCNQ1 block val 134 | CHO Tl flux 0.37 | KCNQ2 spec 119% | KCNQ1 KCNE1 spec 146%
Oc1ccc(-c2nc3ccccc3nc2-c2ccccc2)cc1	KCNQ1 block 7 | KCNQ1 block val 84.0 | CHO Tl flux 0.379 | KCNQ2 spec 71.3% | KCNQ1 KCNE1 spec 109.5%
Cc1cc(C)nc(NC(=NCCc2c[nH]c3ccccc23)NC(=O)Nc2ccc(Cl)cc2)n1	KCNQ1 block 6 | KCNQ1 block val 47.5 | CHO Tl flux inactive | KCNQ2 spec 88.3% | KCNQ1 KCNE1 spec 89.5%
COc1ccc(C(C)=O)cc1CSc1nnc(Nc2ccc(C)cc2C)s1	none
CCN(CC)c1ccc(NC(=O)c2ccc(=O)[nH]c2)cc1S(=O)(=O)Nc1ccccc1OC	none
COc1ccccc1CCNC(=O)C(=O)NCC1OCCCN1S(=O)(=O)c1ccc(F)cc1C (stereo not drawn)	none
C(=C\c1ccccc1)/C=N/N1CCN(Cc2ccccc2)CC1	none
CCOC(=O)c1sc(NC(=O)CSc2ncn(-c3ccccc3)n2)nc1C	KCNQ1 block 16 | KCNQ1 block val 26 | CHO Tl flux inactive | KCNQ2 spec inactive | KCNQ1 KCNE1 spec inactive
O=C(Nc1ccccn1)c1cc(-c2ccc(Cl)s2)nc2ccccc12	none (no result: KCNQ1 block, hERG rescue, Kir21 block, KCNQ1 act, KCNK9 block)
CCOc1ccc(N(CC(=O)NCc2ccco2)C(=O)CCC(=O)Nc2ccccn2)cc1	none
O=C(CN1C(=O)CCC1=O)Nc1cccc2c1C(=O)NC2=O	none
Cc1ccc(C(=O)N2c3ccccc3N(Cc3ccccc3)C(=O)C2(C)C)cc1	none
CC1CCN(C(=O)c2cc3nc(-c4ccccc4)cc(-c4ccccc4)n3n2)CC1	KCNQ1 block 6 | KCNQ1 block val 112 | CHO Tl flux inactive | KCNQ1 APC inh inactive | KCNQ2 spec 108% | KCNQ1 KCNE1 spec 182%
COc1cccc(OC)c1Oc1ccc(C(F)(F)F)cn1	KCNQ1 block 7 | KCNQ1 block val 85 | CHO Tl flux inactive | KCNQ2 spec inactive | KCNQ1 KCNE1 spec 82%
O=C(Nc1ccc(Oc2ccc3ccccc3c2)cc1)c1ccco1	KCNQ1 block 14 | KCNQ1 block val 150.5 | CHO Tl flux 0.354 | KCNQ2 spec inactive | KCNQ1 KCNE1 spec 186.0%
CC12CCC(O)CC1=CCC1C2CCC2(C)c3[nH]ncc3CC12 (stereo not drawn)	none (no result: KCNQ1 block, hERG rescue, Kir21 block, KCNQ1 act, KCNK9 block)
CCc1noc(C)c1C(=O)N1CCOCC1	none
N/C(=N\S(=O)(=O)c1cc(C(F)(F)F)cc(C(F)(F)F)c1)c1ccc(Cl)cc1	KCNQ1 block 7 | KCNQ1 block val inactive | CHO Tl flux inactive | KCNQ2 spec inactive | KCNQ1 KCNE1 spec inactive

Source: PubChem BioAssay (Johns Hopkins Ion Channel Center)
